Reference: article PMC7004521 (Cancer Science, 2019)

Test: Adverse events suspected to be study drug related, phase 1 study
Type: in vivo, human
Procedure, shortened: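 Adult patients with advanced solid tumours and confirmed MET dysregulation took oral capsules twice daily from 100 up to 600 mg in escalation, or 400 mg bid tablets, in 28-day cycles. Expansion was 600 mg bid capsules, with a switch to 400 mg bid tablets allowed. Patients were included if they had ≥1 dose and ≥1 valid post-baseline safety assessment. Events were graded by CTCAE v4.0.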

[1] = drug-related, all escalation N=38
[2] = drug-related, all expansions RP2D N=38
[3] = drug-related, escalation 400 mg bid tablet n=5
[4] = drug-related, escalation 450 mg bid n=9
[5] = drug-related, escalation 600 mg bid n=8

## CNC(=O)c1ccc(-c2cnc3ncc(Cc4ccc5ncccc5c4)n3n2)cc1F [capmatinib]
Across all explored doses
  tolerability: well tolerated
[1]
  ALT increased, all grades: 3 (8) n (%)
  ALT increased, grade 3/4: 2 (5) n (%)
  AST increased, all grades: 5 (13) n (%)
  AST increased, grade 3/4: 1 (3) n (%)
  Amylase increased, all grades: 2 (5) n (%)
  Amylase increased, grade 3/4: 1 (3) n (%)
  Asthenia, all grades: 6 (16) n (%)
  Asthenia, grade 3/4: 0 n (%)
  Blood bilirubin increased, all grades: 4 (11) n (%)
  Blood bilirubin increased, grade 3/4: 1 (3) n (%)
  Blood creatinine increased, all grades: 2 (5) n (%)
  Blood creatinine increased, grade 3/4: 0 n (%)
  Constipation, all grades: 3 (8) n (%)
  Constipation, grade 3/4: 0 n (%)
  Decreased appetite, all grades: 11 (29) n (%)
  Diarrhea, all grades: 5 (13) n (%)
  Diarrhea, grade 3/4: 0 n (%)
  Dizziness, all grades: 1 (3) n (%)
  Dizziness, grade 3/4: 0 n (%)
  Dyspepsia, all grades: 1 (3) n (%)
  Dyspepsia, grade 3/4: 0 n (%)
  Fatigue, all grades: 10 (26) n (%)
  Fatigue, grade 3/4: 3 (8) n (%)
  Headache, all grades: 2 (5) n (%)
  Headache, grade 3/4: 0 n (%)
  Hypoalbuminemia, all grades: 6 (16) n (%)
  Hypoalbuminemia, grade 3/4: 1 (3) n (%)
  Hypophagia, all grades: 2 (5) n (%)
  Hypophagia, grade 3/4: 2 (5) n (%)
  Lipase increased, all grades: 1 (3) n (%)
  Lipase increased, grade 3/4: 1 (3) n (%)
  Maculo‐papular rash, all grades: 1 (3) n (%)
  Maculo‐papular rash, grade 3/4: 0 n (%)
  Myalgia, all grades: 2 (5) n (%)
  Myalgia, grade 3/4: 0 n (%)
  Nausea, all grades: 12 (32) n (%)
  Nausea, grade 3/4: 0 n (%)
  Odynophagia, all grades: 2 (5) n (%)
  Odynophagia, grade 3/4: 0 n (%)
  Peripheral edema, all grades: 8 (21) n (%)
  Peripheral edema, grade 3/4: 1 (3) n (%)
  Pyrexia, all grades: 2 (5) n (%)
  Pyrexia, grade 3/4: 0 n (%)
  Stomatitis, all grades: 2 (5) n (%)
  Stomatitis, grade 3/4: 0 n (%)
  Thrombocytopenia, all grades: 1 (3) n (%)
  Thrombocytopenia, grade 3/4: 0 n (%)
  Total protein decreased, all grades: 2 (5) n (%)
  Total protein decreased, grade 3/4: 0 n (%)
  Upper abdominal pain, all grades: 2 (5) n (%)
  Upper abdominal pain, grade 3/4: 0 n (%)
  Vomiting, all grades: 11 (29) n (%)
  Vomiting, grade 3/4: 0 n (%)
[2]
  ALT increased, all grades: 2 (5) n (%)
  ALT increased, grade 3/4: 2 (5) n (%)
  AST increased, all grades: 4 (11) n (%)
  Amylase increased, all grades: 0 n (%)
  Amylase increased, grade 3/4: 0 n (%)
  Asthenia, all grades: 2 (5) n (%)
  Asthenia, grade 3/4: 0 n (%)
  Blood bilirubin increased, all grades: 0 n (%)
  Blood bilirubin increased, grade 3/4: 0 n (%)
  Blood creatinine increased, all grades: 2 (5) n (%)
  Blood creatinine increased, grade 3/4: 1 (3) n (%)
  Constipation, all grades: 1 (3) n (%)
  Constipation, grade 3/4: 0 n (%)
  Decreased appetite, all grades: 4 (11) n (%)
  Decreased appetite, grade 3/4: 0 n (%)
  Diarrhea, all grades: 7 (18) n (%)
  Diarrhea, grade 3/4: 0 n (%)
  Dizziness, all grades: 2 (5) n (%)
  Dizziness, grade 3/4: 0 n (%)
  Dyspepsia, all grades: 2 (5) n (%)
  Dyspepsia, grade 3/4: 0 n (%)
  Fatigue, all grades: 9 (24) n (%)
  Fatigue, grade 3/4: 1 (3) n (%)
  Headache, all grades: 1 (3) n (%)
  Headache, grade 3/4: 0 n (%)
  Hypoalbuminemia, all grades: 1 (3) n (%)
  Hypoalbuminemia, grade 3/4: 0 n (%)
  Lipase increased, all grades: 3 (8) n (%)
  Lipase increased, grade 3/4: 2 (5) n (%)
  Localized edema, all grades: 2 (5) n (%)
  Localized edema, grade 3/4: 0 n (%)
  Maculo‐papular rash, all grades: 2 (5) n (%)
  Maculo‐papular rash, grade 3/4: 0 n (%)
  Myalgia, all grades: 2 (5) n (%)
  Myalgia, grade 3/4: 0 n (%)
  Nausea, all grades: 11 (29) n (%)
  Nausea, grade 3/4: 1 (3) n (%)
  Odynophagia, all grades: 0 n (%)
  Odynophagia, grade 3/4: 0 n (%)
  Peripheral edema, all grades: 10 (26) n (%)
  Peripheral edema, grade 3/4: 0 n (%)
  Pyrexia, all grades: 0 n (%)
  Pyrexia, grade 3/4: 0 n (%)
  Stomatitis, all grades: 1 (3) n (%)
  Stomatitis, grade 3/4: 0 n (%)
  Thrombocytopenia, all grades: 2 (5) n (%)
  Thrombocytopenia, grade 3/4: 1 (3) n (%)
  Total protein decreased, all grades: 0 n (%)
  Total protein decreased, grade 3/4: 0 n (%)
  Upper abdominal pain, all grades: 0 n (%)
  Upper abdominal pain, grade 3/4: 0 n (%)
  Vomiting, all grades: 7 (18) n (%)
  Vomiting, grade 3/4: 1 (3) n (%)
[3]
  ALT increased, all grades: 1 (20) n (%)
  ALT increased, grade 3/4: 0 n (%)
  AST increased, all grades: 1 (20) n (%)
  Amylase increased, all grades: 0 n (%)
  Amylase increased, grade 3/4: 0 n (%)
  Asthenia, all grades: 1 (20) n (%)
  Asthenia, grade 3/4: 0 n (%)
  Blood bilirubin increased, all grades: 0 n (%)
  Blood bilirubin increased, grade 3/4: 0 n (%)
  Blood creatinine increased, all grades: 0 n (%)
  Blood creatinine increased, grade 3/4: 0 n (%)
  Constipation, all grades: 1 (20) n (%)
  Constipation, grade 3/4: 0 n (%)
  Decreased appetite, all grades: 0 n (%)
  Decreased appetite, grade 3/4: 0 n (%)
  Diarrhea, all grades: 1 (20) n (%)
  Diarrhea, grade 3/4: 0 n (%)
  Dizziness, all grades: 1 (20) n (%)
  Dizziness, grade 3/4: 0 n (%)
  Dyspepsia, all grades: 0 n (%)
  Dyspepsia, grade 3/4: 0 n (%)
  Fatigue, all grades: 1 (20) n (%)
  Fatigue, grade 3/4: 0 n (%)
  Headache, all grades: 0 n (%)
  Headache, grade 3/4: 0 n (%)
  Hypoalbuminemia, all grades: 2 (40) n (%)
  Hypoalbuminemia, grade 3/4: 0 n (%)
  Hypophagia, all grades: 0 n (%)
  Hypophagia, grade 3/4: 0 n (%)
  Lipase increased, all grades: 0 n (%)
  Lipase increased, grade 3/4: 0 n (%)
  Maculo‐papular rash, all grades: 0 n (%)
  Maculo‐papular rash, grade 3/4: 0 n (%)
  Myalgia, all grades: 0 n (%)
  Myalgia, grade 3/4: 0 n (%)
  Nausea, all grades: 2 (40) n (%)
  Nausea, grade 3/4: 0 n (%)
  Odynophagia, all grades: 1 (20) n (%)
  Odynophagia, grade 3/4: 0 n (%)
  Peripheral edema, all grades: 2 (40) n (%)
  Peripheral edema, grade 3/4: 0 n (%)
  Pyrexia, all grades: 0 n (%)
  Pyrexia, grade 3/4: 0 n (%)
  Stomatitis, all grades: 1 (20) n (%)
  Stomatitis, grade 3/4: 0 n (%)
  Thrombocytopenia, all grades: 0 n (%)
  Thrombocytopenia, grade 3/4: 0 n (%)
  Total protein decreased, all grades: 0 n (%)
  Total protein decreased, grade 3/4: 0 n (%)
  Upper abdominal pain, all grades: 1 (20) n (%)
  Upper abdominal pain, grade 3/4: 0 n (%)
  Vomiting, all grades: 1 (20) n (%)
  Vomiting, grade 3/4: 0 n (%)
[4]
  ALT increased, all grades: 1 (11) n (%)
  ALT increased, grade 3/4: 1 (11) n (%)
  AST increased, all grades: 1 (11) n (%)
  AST increased, grade 3/4: 1 (11) n (%)
  Amylase increased, all grades: 0 n (%)
  Amylase increased, grade 3/4: 0 n (%)
  Asthenia, all grades: 1 (11) n (%)
  Asthenia, grade 3/4: 0 n (%)
  Blood bilirubin increased, all grades: 0 n (%)
  Blood bilirubin increased, grade 3/4: 0 n (%)
  Blood creatinine increased, all grades: 0 n (%)
  Blood creatinine increased, grade 3/4: 0 n (%)
  Constipation, all grades: 0 n (%)
  Constipation, grade 3/4: 0 n (%)
  Decreased appetite, all grades: 3 (33) n (%)
  Decreased appetite, grade 3/4: 0 n (%)
  Diarrhea, all grades: 0 n (%)
  Diarrhea, grade 3/4: 0 n (%)
  Dizziness, all grades: 0 n (%)
  Dizziness, grade 3/4: 0 n (%)
  Dyspepsia, all grades: 0 n (%)
  Dyspepsia, grade 3/4: 0 n (%)
  Fatigue, all grades: 3 (33) n (%)
  Fatigue, grade 3/4: 1 (11) n (%)
  Headache, all grades: 1 (11) n (%)
  Headache, grade 3/4: 0 n (%)
  Hypoalbuminemia, all grades: 0 n (%)
  Hypoalbuminemia, grade 3/4: 0 n (%)
  Hypophagia, all grades: 0 n (%)
  Hypophagia, grade 3/4: 0 n (%)
  Lipase increased, all grades: 0 n (%)
  Lipase increased, grade 3/4: 0 n (%)
  Maculo‐papular rash, all grades: 1 (11) n (%)
  Maculo‐papular rash, grade 3/4: 0 n (%)
  Myalgia, all grades: 0 n (%)
  Myalgia, grade 3/4: 0 n (%)
  Nausea, all grades: 4 (44) n (%)
  Nausea, grade 3/4: 0 n (%)
  Odynophagia, all grades: 0 n (%)
  Odynophagia, grade 3/4: 0 n (%)
  Peripheral edema, all grades: 2 (22) n (%)
  Peripheral edema, grade 3/4: 0 n (%)
  Pyrexia, all grades: 1 (11) n (%)
  Pyrexia, grade 3/4: 0 n (%)
  Stomatitis, all grades: 0 n (%)
  Stomatitis, grade 3/4: 0 n (%)
  Thrombocytopenia, all grades: 0 n (%)
  Thrombocytopenia, grade 3/4: 0 n (%)
  Total protein decreased, all grades: 0 n (%)
  Total protein decreased, grade 3/4: 0 n (%)
  Upper abdominal pain, all grades: 0 n (%)
  Upper abdominal pain, grade 3/4: 0 n (%)
  Vomiting, all grades: 3 (33) n (%)
  Vomiting, grade 3/4: 0 n (%)
[5]
  ALT increased, all grades: 1 (13) n (%)
  ALT increased, grade 3/4: 1 (13) n (%)
  AST increased, all grades: 2 (25) n (%)
  Amylase increased, all grades: 0 n (%)
  Amylase increased, grade 3/4: 0 n (%)
  Asthenia, all grades: 0 n (%)
  Asthenia, grade 3/4: 0 n (%)
  Blood bilirubin increased, all grades: 1 (13) n (%)
  Blood bilirubin increased, grade 3/4: 0 n (%)
  Blood creatinine increased, all grades: 0 n (%)
  Blood creatinine increased, grade 3/4: 0 n (%)
  Constipation, all grades: 0 n (%)
  Constipation, grade 3/4: 0 n (%)
  Decreased appetite, all grades: 3 (38) n (%)
  Decreased appetite, grade 3/4: 0 n (%)
  Diarrhea, all grades: 2 (25) n (%)
  Diarrhea, grade 3/4: 0 n (%)
  Dizziness, all grades: 0 n (%)
  Dizziness, grade 3/4: 0 n (%)
  Dyspepsia, all grades: 1 (13) n (%)
  Dyspepsia, grade 3/4: 0 n (%)
  Fatigue, all grades: 3 (38) n (%)
  Fatigue, grade 3/4: 0 n (%)
  Headache, all grades: 0 n (%)
  Headache, grade 3/4: 0 n (%)
  Hypoalbuminemia, all grades: 1 (13) n (%)
